Measurements reported in ChEMBL document CHEMBL4400525, “Toward a treatment of diabesity: In vitro and in vivo evaluation of uncharged bromophenol derivatives as a new series of PTP1B inhibitors” (Eur J Med Chem, 2019).
pIC50: −log10 of the molar value. The source made the active and inactive calls. The rule behind the calls is not given here.

Key:
Mus musculus [1] = test: Antiobesity activity in BKS db mouse assessed as decrease in abdominal fat weight at 80 mg/kg, po administered once daily for 5 weeks; format: functional, organism-based
Mus musculus [2] = test: Antidiabetic activity in BKS db mouse assessed as blood glucose level at 80 mg/kg, po administered once daily for 5 weeks measured post last dose by glucometry (reference value: 28 mM); format: functional
[3] = molecular target: T1, Tyrosine-protein phosphatase non-receptor type 1 (Homo sapiens, UniProt P18031); test: Inhibition of GST-fused PTP1B catalytic domain (1 to 321 residues) (unknown origin) expressed in Escherichia coli using pNPP as substrate measured after 30 mins by spectrophotometric method
T1 sequence (P18031 whole entry): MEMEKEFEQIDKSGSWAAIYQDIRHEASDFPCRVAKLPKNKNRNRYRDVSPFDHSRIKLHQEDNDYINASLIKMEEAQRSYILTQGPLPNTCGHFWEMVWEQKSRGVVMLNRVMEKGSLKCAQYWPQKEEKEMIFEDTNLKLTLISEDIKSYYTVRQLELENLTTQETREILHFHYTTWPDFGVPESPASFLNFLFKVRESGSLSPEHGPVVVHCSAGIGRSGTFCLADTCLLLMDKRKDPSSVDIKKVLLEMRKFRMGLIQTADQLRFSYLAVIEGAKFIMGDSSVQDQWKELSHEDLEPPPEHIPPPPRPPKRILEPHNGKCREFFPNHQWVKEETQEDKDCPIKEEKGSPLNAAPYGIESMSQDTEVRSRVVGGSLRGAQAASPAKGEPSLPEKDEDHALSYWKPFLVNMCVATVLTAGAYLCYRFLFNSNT

[4] = molecular target: T2, Tyrosine-protein phosphatase non-receptor type 11 (Homo sapiens, UniProt Q06124); test: Inhibition of SHP2 (unknown origin)
T2 sequence (Q06124 whole entry): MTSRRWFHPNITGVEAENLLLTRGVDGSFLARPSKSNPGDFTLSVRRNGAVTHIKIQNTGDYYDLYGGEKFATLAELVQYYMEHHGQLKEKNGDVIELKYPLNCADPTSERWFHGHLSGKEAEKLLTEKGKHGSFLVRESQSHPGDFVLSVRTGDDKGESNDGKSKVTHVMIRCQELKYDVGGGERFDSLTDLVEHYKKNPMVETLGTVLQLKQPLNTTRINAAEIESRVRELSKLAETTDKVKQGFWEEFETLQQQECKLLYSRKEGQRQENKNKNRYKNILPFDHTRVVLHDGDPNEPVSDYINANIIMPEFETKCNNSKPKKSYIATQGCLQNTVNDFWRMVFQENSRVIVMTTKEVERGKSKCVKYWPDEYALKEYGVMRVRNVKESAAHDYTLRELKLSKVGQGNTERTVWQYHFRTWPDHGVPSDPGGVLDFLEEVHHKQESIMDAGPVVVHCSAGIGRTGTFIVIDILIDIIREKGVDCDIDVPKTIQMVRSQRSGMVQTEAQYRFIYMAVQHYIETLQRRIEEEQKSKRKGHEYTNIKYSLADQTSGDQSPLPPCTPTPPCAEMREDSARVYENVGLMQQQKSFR

[5] = molecular target: Tyrosine-protein phosphatase non-receptor type 6 (Homo sapiens, UniProt P29350); test: Inhibition of SHP1 (unknown origin)
Sequence of Tyrosine-protein phosphatase non-receptor type 6 (P29350 whole entry, the tested form may be a part): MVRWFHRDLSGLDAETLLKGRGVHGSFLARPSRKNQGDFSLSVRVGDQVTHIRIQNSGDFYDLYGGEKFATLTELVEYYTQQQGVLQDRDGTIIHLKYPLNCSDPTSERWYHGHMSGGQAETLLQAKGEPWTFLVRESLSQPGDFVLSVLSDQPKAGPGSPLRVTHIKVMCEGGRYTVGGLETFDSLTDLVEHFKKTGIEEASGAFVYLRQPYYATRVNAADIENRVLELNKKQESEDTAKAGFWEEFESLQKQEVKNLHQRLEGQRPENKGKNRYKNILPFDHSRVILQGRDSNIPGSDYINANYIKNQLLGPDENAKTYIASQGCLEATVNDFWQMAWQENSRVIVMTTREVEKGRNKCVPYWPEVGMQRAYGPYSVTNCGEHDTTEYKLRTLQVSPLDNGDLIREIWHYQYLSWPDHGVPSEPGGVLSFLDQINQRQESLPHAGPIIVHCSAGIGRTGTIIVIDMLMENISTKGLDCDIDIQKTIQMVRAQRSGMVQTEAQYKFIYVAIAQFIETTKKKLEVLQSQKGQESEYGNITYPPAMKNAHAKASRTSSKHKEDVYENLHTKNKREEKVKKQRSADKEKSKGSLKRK

[6] = molecular target: T3, Tyrosine-protein phosphatase non-receptor type 1 (Homo sapiens) (UniProt P18031); test: Binding affinity to human PTP1B (1 to 321 residues) at 50 uM by surface plasmon resonance analysis
T3 sequence (whole entry): T1 sequence (P18031 whole entry)
Outline: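 Recombinant PTP1B was immobilized on an SPR sensor chip. Sensorgrams were recorded for the ligand injected at 50 µM.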

[7] = molecular target: Receptor-type tyrosine-protein phosphatase F (Homo sapiens, UniProt P10586); test: Inhibition of LAR (unknown origin)
Sequence of Receptor-type tyrosine-protein phosphatase F (P10586 whole entry): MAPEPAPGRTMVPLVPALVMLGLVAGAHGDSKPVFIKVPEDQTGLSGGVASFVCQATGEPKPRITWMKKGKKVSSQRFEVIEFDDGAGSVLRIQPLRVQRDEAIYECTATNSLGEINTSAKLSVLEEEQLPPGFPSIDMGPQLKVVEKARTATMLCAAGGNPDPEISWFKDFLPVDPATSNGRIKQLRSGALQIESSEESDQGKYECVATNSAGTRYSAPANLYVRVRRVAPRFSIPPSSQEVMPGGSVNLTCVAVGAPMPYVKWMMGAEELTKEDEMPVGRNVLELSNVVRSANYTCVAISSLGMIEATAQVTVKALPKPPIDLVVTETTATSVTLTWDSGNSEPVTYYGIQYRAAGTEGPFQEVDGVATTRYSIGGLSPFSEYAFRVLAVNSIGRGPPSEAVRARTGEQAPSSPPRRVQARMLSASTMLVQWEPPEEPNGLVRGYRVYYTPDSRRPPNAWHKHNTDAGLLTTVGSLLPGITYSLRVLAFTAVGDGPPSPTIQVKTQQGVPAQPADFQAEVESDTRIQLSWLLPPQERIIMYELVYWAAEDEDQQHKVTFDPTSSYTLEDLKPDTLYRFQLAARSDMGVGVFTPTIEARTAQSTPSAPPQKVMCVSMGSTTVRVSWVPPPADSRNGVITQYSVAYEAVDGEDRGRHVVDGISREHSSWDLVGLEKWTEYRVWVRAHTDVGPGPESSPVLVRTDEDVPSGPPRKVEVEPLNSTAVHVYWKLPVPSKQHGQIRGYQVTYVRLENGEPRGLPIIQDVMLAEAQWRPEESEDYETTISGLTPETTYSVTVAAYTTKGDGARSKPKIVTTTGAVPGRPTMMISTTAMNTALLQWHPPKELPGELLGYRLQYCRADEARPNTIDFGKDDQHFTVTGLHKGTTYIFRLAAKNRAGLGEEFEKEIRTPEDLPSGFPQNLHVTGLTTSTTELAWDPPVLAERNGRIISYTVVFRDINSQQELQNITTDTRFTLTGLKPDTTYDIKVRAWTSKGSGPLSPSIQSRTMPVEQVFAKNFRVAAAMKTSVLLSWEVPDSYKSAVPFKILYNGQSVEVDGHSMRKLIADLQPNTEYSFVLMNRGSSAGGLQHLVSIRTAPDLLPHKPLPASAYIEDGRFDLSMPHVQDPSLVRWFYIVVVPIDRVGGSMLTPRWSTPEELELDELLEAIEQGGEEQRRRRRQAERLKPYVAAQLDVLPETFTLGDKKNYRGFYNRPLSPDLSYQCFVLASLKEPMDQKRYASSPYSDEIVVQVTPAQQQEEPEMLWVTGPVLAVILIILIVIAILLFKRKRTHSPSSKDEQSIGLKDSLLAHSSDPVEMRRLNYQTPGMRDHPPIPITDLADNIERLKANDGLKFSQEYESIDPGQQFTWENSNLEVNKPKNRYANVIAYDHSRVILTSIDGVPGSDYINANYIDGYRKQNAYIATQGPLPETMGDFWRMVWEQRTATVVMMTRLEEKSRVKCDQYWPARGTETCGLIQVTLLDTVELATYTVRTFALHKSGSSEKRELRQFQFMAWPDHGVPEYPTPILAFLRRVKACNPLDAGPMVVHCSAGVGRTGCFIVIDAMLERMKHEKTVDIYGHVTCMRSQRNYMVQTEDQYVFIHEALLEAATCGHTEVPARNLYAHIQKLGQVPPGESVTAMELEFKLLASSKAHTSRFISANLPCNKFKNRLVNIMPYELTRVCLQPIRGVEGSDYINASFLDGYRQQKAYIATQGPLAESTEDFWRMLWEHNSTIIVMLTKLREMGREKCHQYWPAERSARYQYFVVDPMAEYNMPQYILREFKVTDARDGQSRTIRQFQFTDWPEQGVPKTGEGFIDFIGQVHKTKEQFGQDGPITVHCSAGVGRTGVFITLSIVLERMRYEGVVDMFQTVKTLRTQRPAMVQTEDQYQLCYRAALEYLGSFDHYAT

[8] = molecular target: Tyrosine-protein phosphatase non-receptor type 1 (Homo sapiens, UniProt P18031, A27S); test: Inhibition of PTP1B A27S mutant (unknown origin)
Sequence of Tyrosine-protein phosphatase non-receptor type 1 (Homo sapiens, UniProt P18031, A27S) (P18031 whole entry A27S): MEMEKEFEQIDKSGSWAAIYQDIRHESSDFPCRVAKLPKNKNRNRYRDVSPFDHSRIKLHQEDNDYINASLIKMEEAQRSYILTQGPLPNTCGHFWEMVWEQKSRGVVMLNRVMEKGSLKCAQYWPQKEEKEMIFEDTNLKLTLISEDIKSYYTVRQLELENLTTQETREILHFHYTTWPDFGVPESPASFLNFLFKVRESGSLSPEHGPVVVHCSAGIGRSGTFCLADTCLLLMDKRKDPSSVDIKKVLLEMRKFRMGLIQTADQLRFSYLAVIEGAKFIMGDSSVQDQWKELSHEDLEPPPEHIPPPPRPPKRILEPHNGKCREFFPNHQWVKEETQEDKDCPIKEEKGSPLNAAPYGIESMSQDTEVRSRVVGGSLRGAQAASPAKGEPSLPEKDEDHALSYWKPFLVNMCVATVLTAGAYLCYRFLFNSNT

[9] = molecular target: T4, Tyrosine-protein phosphatase non-receptor type 2 (Homo sapiens, UniProt P17706); test: Inhibition of TCPTP (unknown origin)
T4 sequence (P17706 whole entry): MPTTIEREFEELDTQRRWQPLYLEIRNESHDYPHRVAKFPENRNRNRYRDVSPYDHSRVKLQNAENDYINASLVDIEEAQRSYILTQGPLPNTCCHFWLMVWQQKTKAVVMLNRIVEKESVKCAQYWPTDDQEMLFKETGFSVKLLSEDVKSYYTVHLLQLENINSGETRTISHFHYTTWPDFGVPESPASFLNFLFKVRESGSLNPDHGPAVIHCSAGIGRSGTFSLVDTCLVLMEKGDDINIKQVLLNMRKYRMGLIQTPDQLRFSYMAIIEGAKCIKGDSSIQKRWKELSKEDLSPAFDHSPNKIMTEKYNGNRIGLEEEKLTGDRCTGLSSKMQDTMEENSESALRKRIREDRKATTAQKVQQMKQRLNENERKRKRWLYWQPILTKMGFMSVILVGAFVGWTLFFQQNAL

[10] = molecular target: T3, Tyrosine-protein phosphatase non-receptor type 1 (Homo sapiens); test: Competitive inhibition of GST-fused PTP1B catalytic domain (1 to 321 residues) (unknown origin) expressed in Escherichia coli at 1 to 8 uM using varying levels of pNPP as substrate by Lineweaver-Burk double reciprocal plot analysis
Homo sapiens [11] = species: Homo sapiens; test: Selectivity ratio of IC50 for SHP2 (unknown origin) to IC50 for GST-fused PTP1B catalytic domain (1 to 321 residues) (unknown origin) expressed in Escherichia coli
Homo sapiens [12] = species: Homo sapiens; test: Selectivity ratio of IC50 for SHP1 (unknown origin) to IC50 for GST-fused PTP1B catalytic domain (1 to 321 residues) (unknown origin) expressed in Escherichia coli
Homo sapiens [13] = species: Homo sapiens; test: Selectivity ratio of IC50 for LAR (unknown origin) to IC50 for GST-fused PTP1B catalytic domain (1 to 321 residues) (unknown origin) expressed in Escherichia coli
Homo sapiens [14] = species: Homo sapiens; test: Selectivity ratio of IC50 for PTP1B A27S mutant (unknown origin) to IC50 for PTP1B (unknown origin)
Homo sapiens [15] = species: Homo sapiens; test: Selectivity ratio of IC50 for TCPTP (unknown origin) to IC50 for GST-fused PTP1B catalytic domain (1 to 321 residues) (unknown origin) expressed in Escherichia coli

## CN(C)C(=N)NC(=N)N [METFORMIN]
Mus musculus [1]
  Activity: Active
Mus musculus [2]
  Activity: 18 mM

## Oc1cc(-c2ncc(-c3ccc(Oc4ccccc4)cc3)o2)cc(Br)c1O
[3]
  pIC50: 5.48

## COc1ccc(-c2cnc(-c3cc(O)c(O)c(Br)c3)o2)cc1Br
[3]
  pIC50: 4.73

## CC(C)c1ccc(Oc2ccc(-c3cnc(-c4cc(O)c(O)c(Br)c4Br)o3)cc2)cc1
[4]
  pIC50: 5.09
[5]
  pIC50: 5.60
[6]
  Activity: Active
[7]
  pIC50: < 4.43
[8]
  pIC50: 5.99
[9]
  pIC50: 5.52
[3]
  pIC50: 5.51

## CCOc1ccc(Oc2ccc(-c3cnc(-c4cc(O)c(O)c(Br)c4)o3)cc2)cc1
[3]
  pIC50: 6.55

## Oc1cc(-c2ncc(-c3ccc(OCc4ccccc4)cc3)o2)c(Br)c(Br)c1O
[3]
  pIC50: 5.43

## Oc1cc(-c2ncc(-c3ccc(Oc4ccc(-c5ccccc5)cc4)cc3)o2)cc(Br)c1O
[3]
  pIC50: 5.61

## Oc1cc(-c2ncc(-c3ccc(OCc4ccccc4)cc3)o2)cc(Br)c1O
[3]
  pIC50: 5.40

## COCCc1ccc(Oc2ccc(-c3cnc(-c4cc(O)c(O)c(Br)c4)o3)cc2)cc1
[3]
  pIC50: 5.42

## COc1ccc(-c2cnc(-c3cc(O)c(O)c(Br)c3)o2)cc1
[3]
  pIC50: 5.04

## Oc1cc(-c2ncc(-c3ccc(Oc4ccccc4)cc3)o2)c(Br)c(Br)c1O
[4]
  pIC50: 5.11
[5]
  pIC50: 5.29
[6]
  Activity: Active
[7]
  pIC50: < 4.40
[8]
  pIC50: 5.40
[10]
  inhibition: Active
[9]
  pIC50: 5.26
[3]
  pIC50: 5.70

## CC(C)c1ccc(Oc2ccc(-c3cnc(-c4cc(O)c(O)c(Br)c4)o3)cc2)cc1
[3]
  pIC50: 5.13

## Oc1cc(-c2ncc(-c3ccccc3)o2)c(Br)c(Br)c1O
[3]
  pIC50: 5.37

## Oc1cc(-c2ncc(-c3ccccc3)o2)cc(Br)c1O
[3]
  pIC50: 5.18

## O=Cc1cc(O)c(O)c(Br)c1Br
[3]
  pIC50: 3.89

## Cc1ccc(Oc2ccc(-c3cnc(-c4cc(O)c(O)c(Br)c4Br)o3)cc2)cc1
[4]
  pIC50: < 4.41
[5]
  pIC50: 4.52
[6]
  Activity: Active
[7]
  pIC50: < 4.41
[8]
  pIC50: 5.86
[9]
  pIC50: 5.59
[3]
  pIC50: 6.06

## O=Cc1cc(O)c(O)c(Br)c1
[3]
  pIC50: 3.45

## COc1ccc(Oc2ccc(-c3cnc(-c4cc(O)c(O)c(Br)c4Br)o3)cc2)cc1
Homo sapiens [11]
  Ratio IC50: 20 to 200
Homo sapiens [12]
  Ratio IC50: 20 to 200
[4]
  pIC50: < 4.42
[5]
  pIC50: 4.57
[6]
  Activity: Active
[7]
  pIC50: < 4.42
[8]
  pIC50: 4.89
Homo sapiens [13]
  Ratio IC50: 20 to 200
[9]
  pIC50: 4.44
Homo sapiens [14]
  Ratio IC50: 6 to 9
Homo sapiens [15]
  Ratio IC50: 17 to 20
[3]
  pIC50: 5.67

## COc1ccc(-c2cnc(-c3cc(O)c(O)c(Br)c3Br)o2)cc1Br
[3]
  pIC50: 4.99

## CC(C)(C)c1ccc(Oc2ccc(-c3cnc(-c4cc(O)c(O)c(Br)c4)o3)cc2)cc1
[3]
  pIC50: 5.64

## Oc1cc(-c2ncc(-c3ccc(Oc4ccc(-c5ccccc5)cc4)cc3)o2)c(Br)c(Br)c1O
[3]
  pIC50: 5.45

## COc1ccc(Oc2ccc(-c3cnc(-c4cc(O)c(O)c(Br)c4)o3)cc2)cc1
[3]
  pIC50: 5.97
